Assay results: PMC8380758 (ACS chemical biology, 2021)
No end group written: not given here.

Columns and labels:
[1] = system: PHD1 (S287–E344) of KDM5A; assay: 2D 1H,15N HSQC NMR peptide titration; type: binding; details: 200 μM 15N-labeled PHD1, 298 K, pH 7.5
In short: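 15N-labelled KDM5A PHD1 (S287–E344) from GST fusion, GST removed by TEV, then Ni-resin pass and gel filtration. […] Buffer was 50 mM HEPES, NaCl, 0.5 mM TCEP, 0.1 mM ZnCl2, pH 7.5, 5% D2O, 298 K. CSP = √[(ΔH² + (0.2ΔN)²)/2].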

GST–PHD1 (KDM5A) Y294F = assay: Fluorescence polarization binding, Y294F mutant; details: FP, H3K4 10mer peptides
PHD1KDM5B = details: ref [13],[14]; cited from earlier work
[2] = biological target: T1, GST–PHD1 Y294A (KDM5A S287–K347) (UniProt P29375 287-347, Y294A); assay: fluorescence polarisation
T1 sequence (looked up): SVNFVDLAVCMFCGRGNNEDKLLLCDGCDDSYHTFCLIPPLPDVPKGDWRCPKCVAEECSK

[3] = biological target: T2, GST–PHD1 WT (KDM5A S287–K347) (UniProt P29375 287-347); assay: fluorescence polarisation
T2 sequence (looked up): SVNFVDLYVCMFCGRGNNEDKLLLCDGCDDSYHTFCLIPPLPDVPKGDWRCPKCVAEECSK

[4] = biological target: T3, GST–PHD1 V330A (KDM5A S287–K347) (UniProt P29375 287-347, V330A); assay: fluorescence polarisation
T3 sequence (looked up): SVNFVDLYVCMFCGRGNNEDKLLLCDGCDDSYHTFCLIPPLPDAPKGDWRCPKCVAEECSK

[5] = biological target: T4, GST–PHD1 D292N (KDM5A S287–K347) (UniProt P29375 287-347, D292N); assay: fluorescence polarisation
T4 sequence (looked up): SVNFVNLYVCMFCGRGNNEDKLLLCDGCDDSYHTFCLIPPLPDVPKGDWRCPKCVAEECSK

[6] = biological target: T5, PHD1 domain of histone demethylase KDM5A (S287–E344) (UniProt P29375 287-344, 15N- or 13C-,15N-labeled); assay: NMR titration
T5 sequence (looked up): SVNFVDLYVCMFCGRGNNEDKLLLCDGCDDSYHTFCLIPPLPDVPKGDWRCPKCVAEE

With H3 10mer: H3 10mer (A1–S10) the “interaction strength indicated by slow–intermediate exchange” value [1] was “low–micromolar affinity”.

For H3K4me1: H3K4me1 10mer peptide, the “interaction strength indicated by slow–intermediate exchange” value [1] was “strong interactions, comparable to those with unmodified H3”.

In the case of H3K4me2: H3K4me2 10mer peptide, the “impact of mutation on binding” value (GST–PHD1 (KDM5A) Y294F) is listed as “minimal impact on binding” and the Kd (PHD1KDM5B) is listed as greater than 80 µM.

For H3K4me3: H3K4me3 10mer peptide, the “impact of mutation on binding” value (GST–PHD1 (KDM5A) Y294F) is listed as “minimal impact on binding” and the Kd (PHD1KDM5B) is listed as greater than 80 µM.

ARTK(Me)QTARKS (peptide, UniProt P68431 2-11, looked up) [histone H3K4me1 10mer peptide]: binds [2]; binds [3]; binds [4]. ARTK(Me)QTARKS (peptide, UniProt P68431 2-11, looked up) [histone H3K4me1 10mer peptide]: binds [5]; binds [6].

ARTK(Me2)QTARKS (peptide, UniProt P68431 2-11, looked up) [histone H3K4me2 10mer peptide]: binds [2]; binds [3]; binds [4]. ARTK(Me2)QTARKS (peptide, UniProt P68431 2-11, looked up) [histone H3K4me2 10mer peptide]: binds [5]; binds [6].

ARTK(Me3)QTARKS (peptide, UniProt P68431 2-11, looked up) [histone H3K4me3 10mer peptide]: binds [2]; binds [3]; binds [4]. ARTK(Me3)QTARKS (peptide, UniProt P68431 2-11, looked up) [histone H3K4me3 10mer peptide]: binds [5]; binds [6].

ARTKQTARKS (peptide, UniProt P68431 2-11, looked up) [histone H3 10mer peptide (A1–S10), unmodified]: binds [3]; binds [5]; binds [6].
